# Assay results as given in PubChem BioAssay.
# Calls of active or inactive are those of the source.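 Rule for the calls, unless noted: active = inhibition at or above 50% at 10 µM; inactive = inhibition below 50%.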
# What was measured:
# [1] = inhibitors of TNFa-induced NFkB p65 translocation, primary screen, imaging, HUVEC, MLSMR starter and 10KST1 sets (AID 438;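 active = inhibition above 20% together with a positive visual image hit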;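 note: compound added about 3h40 before a 20 min TNFalpha stimulation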;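 for inhibition: signal is the nuclear over cytoplasmic p65 intensity ratio per well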); details: HUVEC TNFa-induced p65 nuclear translocation; cell count: measured here: nuclei count (cytotoxicity indicator), at 2.08 µM; inhibition: at 2 µM, stronger effect = higher value, 0% TNFa-plus-vehicle, 100% no-TNFa wells
# [2] = reduction of polyQ htt aggregates in cells – imaging, exon1htt(103Q)mCFP cells, high-content imaging, primary screen (AID 483;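 active = visual image review flags a hit and inhibition of aggregation exceeds 20%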;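 note: compound exposure lasted 3 days before fixation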;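 for nuclei count: percent of the per-plate median nuclei count of sample wells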); details: exon1htt(103Q)mCFP cell line, aggregate imaging, at 2 µM; inhibition of aggregation: stronger effect = higher value; nuclei count: measured here: cell count, toxicity
# [3] = endothelial E-selectin expression blockers – imaging, HUVEC, immunofluorescence, MLSMR starter and 10KST1 sets, primary screen (AID 487;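 active = visually confirmed hit in the image check and inhibition above 20%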;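 for inhibition: signal is fraction of cell area covered by stained E-selectin grains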;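 for nuclei count: 100% = median nuclei count of all wells on the same plate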); details: HUVEC TNFalpha-induced E-selectin immunofluorescence imaging, at 2 µM; inhibition: stronger effect = higher value; nuclei count: measured here: cell number, toxicity
# [4] = molecular target: Voltage-gated potassium channel subunit beta-2 (Rattus norvegicus) (UniProt P62483); experiment: inhibitors of rat Kvbeta2 reductase activity – biochemical, NADPH fluorescence, primary screen (AID 622;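 active = fluorescence slope higher than the sample average by over 3 SD, cut at about -0.22 in these data, passing the limit was not always enough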;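 note: slope of raw intensity against log time taken from 70 to 1610 s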); details: recombinant KvBeta, 4-cyanobenzaldehyde reduction, at 10 µM, stronger effect = higher value
# [5] = molecular target: Voltage-gated potassium channel subunit beta-2 (Rattus norvegicus) (UniProt P62483); experiment: enhancers of rat Kvbeta2 NADPH turnover – biochemical, NADPH fluorescence, primary screen (AID 623;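 active = NADPH fluorescence slope more negative than the mean of all samples by about 3 SD, 99.7% confidence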;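 note: fluorescence intensity change per second fitted from 20 to 320 s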); details: Recombinant KvBeta, NADPH fluorescence decrease slope, 10 min; at 10 µM; stronger effect = lower value
# [6] = molecular target: Muscarinic acetylcholine receptor M4 (Homo sapiens) (UniProt P08173); experiment: M4-linked GIRK flux change, two-sided – cell-based, HEK293 M4/GIRK, thallium flux, BTC-AM, M4 allosteric agonist project, primary screen (AID 625;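 active = fluorescence slope after compound addition differing from the mean of all tested samples at 99.7% confidence, mostly higher but some lower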;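 note: thallium influx through GIRK channels coupled to M4 in HEK293 cells with BTC-AM dye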); details: at 10 µM, actives lie on both sides
# How it was run: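 System: HEK293 cells with M4 receptor and GIRK channels | Incubation: Cells overnight at 37 °C, BTC-AM loading 1 h, reads 2 min total | Technique: Kinetic BTC-AM fluorescence sampled at 1 Hz, 10 s pre-addition baseline | Measure: Post-addition slope, 15–24 s, of baseline-normalized fluorescence | Control set: Carbachol positive, DMSO negative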
# [7] = blockers of RIG-like receptor reporter activation – cell-based, Sendai virus stimulus, luciferase, 10K MLSCN set, TLR/RLR signaling modifier project, primary screen (AID 602276); details: HEK293 RL24 IRF3 luciferase reporter, at 10 µM, stronger effect = higher value;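 note: firefly luciferase from ISG56 promoter only with Renilla not read in this screen; 0% = Sendai virus plus DMSO and 100% = medium plus DMSO without virus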
# [8] = TLR3 IRF3 reporter activation blockers – cell-based, poly I:C stimulus, luciferase, 10K MLSCN set, primary screen (AID 602277;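 active = inhibition of the reporter signal at or above 50%; inactive = inhibition below 50%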); details: HEK293-TLR3 RL24 IRF3 luciferase reporter, at 10 µM, stronger effect = higher value
# Voltage-gated potassium channel subunit beta-2 (Rattus norvegicus), sequence (P62483 whole entry, looked up): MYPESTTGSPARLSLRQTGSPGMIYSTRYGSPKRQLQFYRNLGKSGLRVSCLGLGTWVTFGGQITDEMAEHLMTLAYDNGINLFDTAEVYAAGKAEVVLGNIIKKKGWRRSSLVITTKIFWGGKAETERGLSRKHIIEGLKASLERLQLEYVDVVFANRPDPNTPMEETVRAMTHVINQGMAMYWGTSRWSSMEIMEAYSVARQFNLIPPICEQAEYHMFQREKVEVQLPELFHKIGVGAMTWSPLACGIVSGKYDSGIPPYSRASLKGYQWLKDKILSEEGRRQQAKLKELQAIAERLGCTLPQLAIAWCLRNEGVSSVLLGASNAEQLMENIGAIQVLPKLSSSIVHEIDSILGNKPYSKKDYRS
# Muscarinic acetylcholine receptor M4 (Homo sapiens), sequence (P08173 whole entry, looked up): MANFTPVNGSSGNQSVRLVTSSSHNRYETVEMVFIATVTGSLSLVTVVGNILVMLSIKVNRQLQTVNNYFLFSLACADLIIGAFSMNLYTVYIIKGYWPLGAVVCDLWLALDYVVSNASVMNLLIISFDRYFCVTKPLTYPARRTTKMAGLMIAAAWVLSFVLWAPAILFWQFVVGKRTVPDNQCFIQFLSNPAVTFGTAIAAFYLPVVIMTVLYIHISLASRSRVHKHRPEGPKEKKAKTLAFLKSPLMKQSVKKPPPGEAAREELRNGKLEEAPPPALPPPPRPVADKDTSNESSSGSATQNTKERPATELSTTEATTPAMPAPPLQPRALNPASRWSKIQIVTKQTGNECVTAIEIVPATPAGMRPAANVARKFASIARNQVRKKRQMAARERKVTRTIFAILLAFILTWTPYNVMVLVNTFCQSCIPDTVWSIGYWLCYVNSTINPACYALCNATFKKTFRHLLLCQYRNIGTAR
SMILES,cell count [1],inhibition [1],inhibition of aggregation [2],nuclei count [2] [%],inhibition [3],nuclei count [3] [%],fluorescence slope [4],NADPH fluorescence slope [5],fluorescence slope [6],inhibition [7],inhibition [8]
c1ccc(OCCOc2ncnc3sccc23)cc1,395,-22% (inactive),-0.7% (inactive),106,-62.1% (inactive),125,-0.583 (inactive),-5e-05 (inactive),0.00602 (inactive),-2.1% (inactive),-65.8% (inactive)
O=C(Cc1c(O)c2ccccc2[nH]c1=O)NCc1ccc(F)cc1,251,4.3% (inactive),18.1% (inactive),61.3,-25.6% (inactive),115,-0.544 (inactive),-2e-05 (inactive),0.00681 (inactive),20.7% (inactive),24.8% (inactive)
Cc1ccc(C(=O)C2COC(=O)C2)cc1 (centres undefined),333,4.9% (inactive),-2.7% (inactive),116,-31.2% (inactive),103,-0.579 (inactive),-2.8e-05 (inactive),0.00631 (inactive),18.7% (inactive),0.799% (inactive)
O=C(Cc1ccc(Br)cc1)N1CCCCCC1,358,-0.2% (inactive),1.7% (inactive),99.5,-68.6% (inactive),99.7,-0.657 (inactive),1.8e-05 (inactive),0.00369 (inactive),-33.9% (inactive),-69.5% (inactive)
CCCCCCC(=O)c1c(C)[nH]c(C(=O)OCC)c1C,310,-4.2% (inactive),14.4% (inactive),59.6,-54.5% (inactive),102,-0.517 (inactive),-2.8e-05 (inactive),0.00442 (inactive),-13.2% (inactive),-55.3% (inactive)
COc1ccc(CCNS(=O)(=O)c2ccc3c(c2)OCCO3)cc1,361,4.2% (inactive),2.3% (inactive),102,33.5% (inactive),106,-0.466 (inactive),-3.5e-05 (inactive),0.00491 (inactive),14.6% (inactive),16.5% (inactive)
Cc1cc(NC(=O)c2cnn3cccnc23)no1,467,0.3% (inactive),3.3% (inactive),104,-33.8% (inactive),119,-0.613 (inactive),-4.3e-05 (inactive),0.00996 (inactive),-57.6% (inactive),-124% (inactive)
COCCn1c(SCC(=O)c2ccccc2)nc2c(c1=O)SC(C)C2 (centres undefined),232,7.3% (inactive),-6.9% (inactive),101,-17.9% (inactive),99.1,-0.45 (inactive),-0.000101 (inactive),0.00738 (inactive),1.47% (inactive),7.51% (inactive)
COc1ccc(C2NC(c3ccc(OC)c(OC)c3OC)C(C)C(=O)C2C)c(OC)c1OC (centres undefined),663,-16.3% (inactive),2.6% (inactive),141,-142% (inactive),104,-0.474 (inactive),-2.1e-05 (inactive),0.00551 (inactive),14.8% (inactive),25.4% (inactive)
Cc1nc2ccccc2c(=O)n1NC(=O)c1ccc(F)cc1Cl,302,5% (inactive),9.2% (inactive),87.5,21.5% (inactive),70.3,-0.483 (inactive),-2.3e-05 (inactive),0.00433 (inactive),10.8% (inactive),8.86% (inactive)
O=C(NC1CCCCC1)C1CC(O)CN1C(=O)OCc1ccccc1 (centres undefined),819,-4.1% (inactive),26.1% (inactive),104,-56.4% (inactive),98,-0.564 (inactive),-7.5e-06 (inactive),0.00452 (inactive),2.76% (inactive),14.7% (inactive)
CCCCn1cnc2c(cnn2-c2ccc(Cl)cc2)c1=O,342,-16.3% (inactive),-4.9% (inactive),102,-72% (inactive),103,-0.531 (inactive),-2.1e-05 (inactive),0.00515 (inactive),-48.5% (inactive),-141% (inactive)
O=C(Nc1cccc(C(F)(F)F)c1)c1cccnc1N1CCCC1,360,4.5% (inactive),-13% (inactive),105,-32.4% (inactive),118,-0.531 (inactive),2.1e-05 (inactive),0.00477 (inactive),16.2% (inactive),28.2% (inactive)
Cc1ccccc1C(=O)NC1CCN(CC(=O)Nc2nccs2)CC1,608,-39.8% (inactive),8.2% (inactive),111,-37.1% (inactive),109,-0.476 (inactive),7.7e-05 (inactive),0.00698 (inactive),9.51% (inactive),14.2% (inactive)
